Data from ChEMBL document CHEMBL4480385, “Design, synthesis and molecular docking studies of novel N-arylsulfonyl-benzimidazoles with anti Trypanosoma cruzi activity” (Eur J Med Chem, 2019).

What was measured:
[1] = test system: Trypanosoma cruzi; test: Inhibition of PFK in Trypanosoma cruzi IRHOD/CO/2008/SN3 epimastigotes assessed as change in D-lactate excretion at IC25 after 96 hrs by 1H NMR analysis relative to control; parameters: scale not given: the % may be the effect or the level left
Procedure, shortened: (§1)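 SN3 epimastigotes (starting at 5 × 10⁵ cells/mL) were incubated with compound for 96 h at 28 °C, alongside drug-free control cultures. Cells were pelleted at 400 g for 10 min. Excreted end products in the supernatant were identified and quantified by ¹H NMR against a DSS reference signal, and compared with the controls.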

[2] = test system: Vero; test: Cytotoxicity against African green monkey Vero cells after 72 hrs by propidium iodide/fluorescein diacetate staining based flow cytometry; type: cell-based; settings: Chlorocebus sabaeus
[3] = test system: Trypanosoma cruzi; test: Inhibition of PFK in Trypanosoma cruzi IRHOD/CO/2008/SN3 epimastigotes assessed as change in L-alanine excretion at IC25 after 96 hrs by 1H NMR analysis relative to control; parameters: scale not given: the % may be the effect or the level left; procedure, shortened: as §1
[4] = Selectivity index, ratio of IC50 for African green monkey Vero cells to IC50 for Trypanosoma cruzi IRHOD/CO/2008/SN3 epimastigotes; type: toxicity; settings: read-out: Ratio IC50
[5] = test system: Trypanosoma cruzi; test: Inhibition of PFK in Trypanosoma cruzi IRHOD/CO/2008/SN3 epimastigotes assessed as change in succinate excretion at IC25 after 96 hrs by 1H NMR analysis relative to control; parameters: scale not given: the % may be the effect or the level left; procedure, shortened: as §1
[6] = test system: Trypanosoma cruzi; test: Inhibition of PFK in Trypanosoma cruzi IRHOD/CO/2008/SN3 epimastigotes assessed as change in acetate excretion at IC25 after 96 hrs by 1H NMR analysis relative to control; parameters: scale not given: the % may be the effect or the level left; procedure, shortened: as §1
[7] = Selectivity index, ratio of IC50 for African green monkey Vero cells to IC50 for Trypanosoma cruzi IRHOD/CO/2008/SN3 amastigotes infected in African green monkey Vero cells; type: toxicity; settings: read-out: Ratio IC50
[8] = test system: Trypanosoma cruzi; test: Anti-trypanosomal activity against Trypanosoma cruzi IRHOD/CO/2008/SN3 amastigotes infected in African green monkey Vero cells after 72 hrs by Giemsa-staining based microscopic analysis; type: functional, organism-based; settings: IRHOD/CO/2008/SN3, Vero
[9] = Inhibition of Trypanosoma cruzi apoenzyme form of PFK
[10] = test system: Trypanosoma cruzi; test: Potency index, ratio benznidazole IC50 to test compound IC50 for anti-trypanosomal activity against Trypanosoma cruzi IRHOD/CO/2008/SN3 epimastigotes; type: functional
Procedure, shortened: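 Epimastigotes of the SN3 strain were grown in TLM with 10% inactivated FBS at 28 °C in air. Compounds or benznidazole, dissolved in PEG:EtOH (7:3), were added at final levels of 1, 10, 25 and 50 and left for 72 h. Parasites were counted by haemocytometer. IC50 for 50% growth inhibition was fitted by PROBIT, and values are the mean of three experiments.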

[11] = test system: Trypanosoma cruzi; test: Inhibition of PFK in Trypanosoma cruzi IRHOD/CO/2008/SN3 epimastigotes assessed as change in pyruvate excretion at IC25 after 96 hrs by 1H NMR analysis relative to control; parameters: scale not given: the % may be the effect or the level left; procedure, shortened: as §1
[12] = test system: Trypanosoma cruzi; test: Anti-trypanosomal activity against Trypanosoma cruzi IRHOD/CO/2008/SN3 epimastigotes after 72 hrs by Neubauer hemocytometric method; type: functional, organism-based; settings: IRHOD/CO/2008/SN3, 72 h
[13] = Inhibition of Trypanosoma cruzi holoenzyme form of PFK
[14] = test system: Trypanosoma cruzi; test: Potency index, ratio benznidazole IC50 to test compound IC50 for anti-trypanosomal activity against Trypanosoma cruzi IRHOD/CO/2008/SN3 amastigotes infected in African green monkey Vero cells; type: functional
Procedure, shortened: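 Vero cells were grown in RPMI with 10% inactivated FBS at 37 °C in 5% CO2. They were seeded at 1 × 10⁴ cells/well on coverslips, cultured for 2 days, then infected with metacyclic T. cruzi at 10:1 for 24 h and washed. Compounds at 1, 10, 25 and 50 were added for 72 h. Amastigotes in methanol-fixed, Giemsa-stained preparations were counted against untreated cultures.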

SMILES	pIC50 [9]	IC50 [12]	pIC50 [13]	IC50 [2]	selectivity ratio [4]	further results
O=[N+]([O-])c1cccc(S(=O)(=O)n2cnc3ccccc32)c1	3.66	4.6 µM		648 µM	141	Activity [1]: -3.97%; Activity [3]: -22.7%; Activity [5]: -33.2%; Activity [6]: -16.6%; selectivity ratio [7]: 40.6; IC50 [8]: 15.9 µM; Ratio IC50 [10]: 3 - 5; Activity [11]: -30.2%
Cc1cc(NS(=O)(=O)C2CCN(C(=O)Cc3ccc(Cl)c(Cl)c3)CC2)no1	4.16		4.16			
O=S(=O)(c1cccc(C(F)(F)F)c1)n1cnc2ccccc21	4.14	13.9 µM		59.8 µM	4.3	
O=[N+]([O-])c1ccc(S(=O)(=O)n2cnc3ccccc32)cc1	3.41	2.6 µM		347 µM	135	Ratio IC50 [10]: 3 - 5
O=S(=O)(c1ccc(Cl)cc1)n1cnc2ccccc21	4.23	16.8 µM		122 µM	7.3	
CC(C)(C)c1ccc(S(=O)(=O)n2cnc3ccccc32)cc1	3.48	3 µM		68.5 µM	22.5	Ratio IC50 [10]: 3 - 5
O=S(=O)(c1ccc(Br)cc1)n1cnc2ccccc21	4.37	23.5 µM		1190 µM	50.5	selectivity ratio [7]: 33.3; IC50 [8]: 35.7 µM
CC(=O)Nc1ccc(S(=O)(=O)n2cnc3ccccc32)cc1	3.86	7.2 µM		468 µM	65.4	Activity [1]: 25.5%; Activity [3]: 6.8%; Activity [5]: 28.3%; Activity [6]: 12.3%; selectivity ratio [7]: 45.9; IC50 [8]: 10.1 µM; Activity [11]: 2.38%; Ratio IC50 [14]: 2
Cc1cc(C)c(C)c(S(=O)(=O)n2cnc3ccccc32)c1C	3.34	2.2 µM		205 µM	91.7	Activity [1]: 26.4%; Activity [3]: 10.4%; Activity [5]: -7.22%; Activity [6]: 12%; selectivity ratio [7]: 10.8; IC50 [8]: 19 µM; Ratio IC50 [10]: 3 - 5; Activity [11]: 10.9%

Continued, in another order:

pIC50 [9]	IC50 [12]	pIC50 [13]	SMILES	IC50 [2]	selectivity ratio [4]	further results
4.21		4.21	Cc1cc(NS(=O)(=O)c2ccc(NCCc3ccc(Cl)c(Cl)c3)cc2)no1			
4.21		4.21	Cc1cc(NS(=O)(=O)c2ccc(NC(=O)Cc3ccc(Cl)cc3Cl)cc2)no1			
4.11		4.11	CN(C)c1cccc(NS(=O)(=O)c2ccc(NC(=O)Cc3ccc(Cl)c(Cl)c3)cc2)c1			
2.36		2.36	Cc1cc(NS(=O)(=O)c2ccc(NC(=O)Cc3ccc(Cl)c(Cl)c3)cc2)no1			
4.56		4.56	Cc1cc(NS(=O)(=O)c2ccc(NC(=O)C(C)(C)c3ccc(Cl)c(Cl)c3)cc2)no1			
4.21		4.21	Cc1cc(NS(=O)(=O)c2cccc(NC(=O)Cc3ccc(Cl)c(Cl)c3)c2)no1			
2.86		2.86	O=C(Cc1ccc(Cl)c(Cl)c1)Nc1ccc(S(=O)(=O)Nc2cc[nH]n2)cc1			
3.46		3.46	Cc1cc(NS(=O)(=O)c2ccc(NC(=O)Cc3cccc(Cl)c3)cc2)no1			
3.16		3.06	Cc1cc(NS(=O)(=O)c2ccc(N(C)C(=O)Cc3ccc(Cl)c(Cl)c3)cc2)no1			
4.06		4.06	Cc1cc(NS(=O)(=O)c2ccc(NC(=O)CCc3ccc(Cl)c(Cl)c3)cc2)no1			
3.81		3.81	Cc1cc(NS(=O)(=O)c2ccc(NC(=O)Cc3ccc(C)c(F)c3)cc2)no1			
4.31		4.31	Cc1cc(NS(=O)(=O)c2ccc(NC(=O)Cc3ccccc3)cc2)no1			
3.31		3.26	Cc1cc(NS(=O)(=O)c2ccc(NC(=O)Cc3ccc4ccccc4c3)cc2)no1			
